Data reported in ChEMBL document CHEMBL1144442, “Identification from a positional scanning peptoid library of in vivo active compounds that neutralize bacterial endotoxins” (J Med Chem, 2005).
Residues, ends and D or L forms follow the SMILES beside them.

Legend:
[1] = system: Mus musculus; experiment: Ratio of percent of Tumor necrosis factor alpha measured in the presence with respect to that measured when animals were treated only with LPS;Mice were intraperitoneally injected with 10 ug of LPS alone or premixed with 20 ug of each compound; type: functional
Outline: (§1)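 Mice were given 10 µg LPS ip, either alone or premixed with 20 µg compound in PBS containing 40% DMSO. Mice were bled after 1 h and serum TNF-α was measured by ELISA. Values are % of the TNF-α in mice given LPS alone (100%), as mean ± SD of seven mice per group.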

[2] = species on record: Mus musculus; experiment: In vitro inhibitory concentration necessary to neutralize Escherichia coli 1,4''-diphosphoryl lipid A; type: functional, organism-based
Outline: (§2)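 Chromogenic Limulus amebocyte lysate assay, which detects free LPS or diphosphoryl lipid A left unneutralized by the test compound. Compounds were tested by 2-fold serial dilution. IC50 is the concentration that neutralizes 50% of the LPS or lipid A in vitro.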

[3] = species on record: Mus musculus; experiment: In vitro inhibitory concentration necessary to neutralize Gram-negative bacterial lipopolysaccharide in mouse model; type: functional, organism-based; outline: as §2
[4] = system: Mus musculus; experiment: Ratio of percent of Tumor necrosis factor alpha measured in the presence with respect to that measured when animals were treated only with LPS;Mice were intraperitoneally injected with 10 ug of LPS alone or premixed with 100 ug of compound; type: functional, organism-based
Outline: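 Mice were given 10 µg LPS ip, alone or premixed with the test agent (peptoids 20 µg in PBS with 40% DMSO; polymyxin B or LALF-14 100 µg). Sera were collected after 1 h and TNF-α measured by ELISA. Values are % of the LPS-only TNF-α level, mean ± SD, seven mice per group.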

[5] = system: Mus musculus; experiment: Ratio of percent of Tumor necrosis factor alpha measured in the presence with respect to that measured when animals were treated only with LPS;Mice were intraperitoneally injected with 10 ug of LPS alone or premixed with 20 ug of each compound;ND= Not determined; type: functional; outline: as §1

Compound	Ratio [1]	IC50 [2]	IC50 ([3]; Mus musculus)	further results
NC(=O)CN(CCC(c1ccccc1)c1ccccc1)C(=O)CN(CCC(c1ccccc1)c1ccccc1)C(=O)CNCC1CCCO1 (stereo unspecified) [TRIMER I]	71	250 µM	40 µM	
POLYMYXIN B [listing 1 of 2 here]				Ratio [4]: 5
COc1ccc(CCN(CC(=O)N(CCC(c2ccccc2)c2ccccc2)CC(N)=O)C(=O)CNCCC(c2ccccc2)c2ccccc2)cc1	10	> 250 µM	50 µM	
CC(C)C[C@@H]1NC(=O)[C@H](CCCN=C(N)N)NC(=O)[C@H](CCCN=C(N)N)NC(=O)[C@H](Cc2ccccc2)NC(=O)[C@H]([C@@H](C)O)NC(=O)[C@@H]2CCCN2C(=O)[C@H](CCCCN)NC(=O)[C@@H](NC(=O)CN)CSSC[C@@H](C(=O)NCC(=O)O)NC(=O)[C@H](CCCCN)NC(=O)[C@H](Cc2ccc(O)cc2)NC(=O)[C@H](CCCCN)NC(=O)[C@H](Cc2c[nH]c3ccccc23)NC(=O)[C@H](CCCCN)NC1=O (HELM PEPTIDE1{G.C.K.P.T.F.R.R.L.K.W.K.Y.K.C.G}$PEPTIDE1,PEPTIDE1,2:R3-15:R3$$$V2.0) [listing 1 of 2 here]		40 µM	64 µM	
POLYMYXIN B [listing 2 of 2 here]				IC50 [3]: < 0.0001 µM
CC(C)C[C@@H]1NC(=O)[C@H](CCCN=C(N)N)NC(=O)[C@H](CCCN=C(N)N)NC(=O)[C@H](Cc2ccccc2)NC(=O)[C@H]([C@@H](C)O)NC(=O)[C@@H]2CCCN2C(=O)[C@H](CCCCN)NC(=O)[C@@H](NC(=O)CN)CSSC[C@@H](C(=O)NCC(=O)O)NC(=O)[C@H](CCCCN)NC(=O)[C@H](Cc2ccc(O)cc2)NC(=O)[C@H](CCCCN)NC(=O)[C@H](Cc2c[nH]c3ccccc23)NC(=O)[C@H](CCCCN)NC1=O (HELM PEPTIDE1{G.C.K.P.T.F.R.R.L.K.W.K.Y.K.C.G}$PEPTIDE1,PEPTIDE1,2:R3-15:R3$$$V2.0) [listing 2 of 2 here]				Ratio [5]: 67
